# Experimental data: ChEMBL document CHEMBL4138103, “Discovery of efficient stimulators for adult hippocampal neurogenesis based on scaffolds in dragon's blood” (Eur J Med Chem, 2017)
# Calls of active or inactive are those of the source. No cut-off for these calls is given here.
# Assays:
# [1] = Cytotoxicity against human SH-SY5Y cells assessed as cell survival at 500 uM after 24 hrs by MTT assay relative to control; assay type: cell-based; conditions: read-out: Survival
# Procedure, shortened: (§1)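 SH-SY5Y human neuroblastoma cells seeded at 5 × 10⁴ cells/mL, incubated 24 h at 37 °C, then exposed to compounds at final concentrations of […] for 24 h. MTT added for a further 4 h at 37 °C. Absorbance read at 570 nm and reported as percent viability. Five parallel samples per condition.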
# [2] = Cytotoxicity against human SH-SY5Y cells assessed as cell survival at 1000 uM after 24 hrs by MTT assay relative to control; assay type: cell-based; conditions: read-out: Survival; procedure, shortened: as §1
# [3] = system: Rattus norvegicus; assay: In vivo neurogenic activity in Sprague-Dawley rat neural progenitor cells at 2.2 mg/kg, ip qd pretreated for 28 days followed by BrdU addition at 2 hrs interval for twice on day 29 measured after 24 hrs by BrdU incorporation assay; assay type: functional, organism-based
# Procedure, shortened: (§2)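 Male SD rats aged 10 weeks, acclimatized 7 days (11 weeks old at start), dosed ip once daily for 28 days with compound in soybean oil containing 10% ethanol; vehicle group received 10% ethanol in oil. On day 29, BrdU in saline given twice at 100 mg/kg, 2 h apart. Rats sacrificed 24 h after the last BrdU. BrdU+ cells in SGZ-GCL counted by DAB immunostaining of 30 µm cryosections; n = 8; mean ± SEM.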
# [4] = Cytotoxicity against human SH-SY5Y cells assessed as cell survival at 100 uM after 24 hrs by MTT assay relative to control; assay type: cell-based; conditions: read-out: Survival; procedure, shortened: as §1
# [5] = system: Rattus norvegicus; assay: In vivo neurogenic activity in Sprague-Dawley rat neural progenitor cells at 4 mg/kg, ip qd pretreated for 28 days followed by BrdU addition at 2 hrs interval for twice on day 29 measured after 24 hrs by BrdU incorporation assay relative to control; assay type: functional; procedure, shortened: as §2
# [6] = system: Rattus norvegicus; assay: In vivo neurogenic activity in Sprague-Dawley rat neural progenitor cells at 0.5 to 4 mg/kg, ip qd pretreated for 28 days followed by BrdU addition at 2 hrs interval for twice on day 29 measured after 24 hrs by BrdU incorporation assay; assay type: functional, organism-based
# Procedure, shortened: (§3)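 Eleven-week-old SD male rats were dosed ip daily for 28 days in soybean oil with 10% ethanol, against a vehicle control. On day 29 BrdU 100 mg/kg was given twice, 2 h apart, and rats were sacrificed 24 h later. Sections were treated with HCl denaturation, BrdU antibody at 1:500 at 4 °C overnight and DAB detection. BrdU+ cells in the SGZ-GCL were counted, mean ± SEM, n = 8.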
# [7] = system: Rattus norvegicus; assay: In vivo neurogenic activity in Sprague-Dawley rat neural progenitor cells at 0.5 mg/kg, ip qd pretreated for 28 days followed by BrdU addition at 2 hrs interval for twice on day 29 measured after 24 hrs by BrdU incorporation assay; assay type: functional, organism-based; procedure, shortened: as §3
SMILES,"viability at 24 h, 500 µM [1]","viability at 24 h, 1000 µM [2]",Activity [3],"viability at 24 h, 100 µM [4]",fold change (FC) [5],Activity [6],Activity [5],Activity [7]
Oc1ccc(/C=C/c2ccc3c(c2)OCO3)cc1,20.1%,14.4%,inactive,39.5%,–,–,–,–
CC(=O)Nc1cccc(C#Cc2ccc3c(c2)OCO3)c1,62.9%,55.3%,inactive,70.6%,–,–,–,–
COc1ccc(/C=C/c2ccc(NC(C)=O)cc2)cc1OC,56.5%,31.3%,inactive,68%,–,–,–,–
CC(C)C(=O)Nc1ccc(/C=C/c2ccc3c(c2)OCO3)cc1,48.4%,42%,–,50.9%,2.2 - 3.5,Active,–,–
COc1ccc(OCC#Cc2ccc3c(c2)OCO3)cc1,79.7%,36.3%,Active,44.1%,–,–,–,–
COc1cc(/C=C/c2ccc(OC(C)=O)cc2)cc(OC)c1,13.9%,6.75%,–,6.48%,–,–,Active,inactive
COc1ccc(/C=C/c2ccc(NC(C)=O)cc2)cc1,52.2%,40.7%,inactive,70%,–,–,–,–
O=C(Nc1ccc(/C=C/c2ccc3c(c2)OCO3)cc1)C1CC1,97.3%,85.3%,–,98.9%,2.2 - 3.5,Active,–,–
